# Test results published in ChEMBL document CHEMBL4665810, “Aryloxy Diester Phosphonamidate Prodrugs of Phosphoantigens (ProPAgens) as Potent Activators of Vγ9/Vδ2 T-Cell Immune Responses” (J Med Chem, 2020).
# Calls of active or inactive are those of the source. The calls are words filed in the database; no cut-off is given here.
# Assays:
# [1] = Drug metabolism assessed as recombinant carboxypeptidase Y (unknown origin)-mediated hydrolysis of ester motif at 3 mg measured at 1 hr interval […] by 31PNMR analysis; assay type: ADME, Homo sapiens
# Method in brief: (§1)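 Compound, 3.0 mg in acetone-d6, mixed with TRIZMA buffer pH 7.6. Control 31P NMR taken at 25 °C, then carboxypeptidase Y (0.1 mg in TRIZMA) added. Spectra recorded at 25 °C after 10 min and then every 1 h for 12 h.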
# [2] = molecular target: T1, Butyrophilin subfamily 3 member A1 (Homo sapiens, UniProt O00481); assay: Binding affinity to BTN3A1 in human PBMC-derived Vgamma9/Vdelta2 T cells assessed as increase in CD69/CD25 level incubated for overnight by flow cytometric analysis; assay type: tissue-based, Vgamma9Vdelta2 T cell
# Method in brief: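 Healthy-donor PBMCs, 5 × 10^5 cells per well, stimulated with compounds over 10 pM to 100 μM, or 1 aM to 100 μM in a separate run. Incubated overnight at 37 °C/5% CO2. Vγ9+Vδ2+ cells gated within live CD3+ cells by flow cytometry and scored as % CD69+CD25+.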
# Target sequence in this assay (O00481 whole entry): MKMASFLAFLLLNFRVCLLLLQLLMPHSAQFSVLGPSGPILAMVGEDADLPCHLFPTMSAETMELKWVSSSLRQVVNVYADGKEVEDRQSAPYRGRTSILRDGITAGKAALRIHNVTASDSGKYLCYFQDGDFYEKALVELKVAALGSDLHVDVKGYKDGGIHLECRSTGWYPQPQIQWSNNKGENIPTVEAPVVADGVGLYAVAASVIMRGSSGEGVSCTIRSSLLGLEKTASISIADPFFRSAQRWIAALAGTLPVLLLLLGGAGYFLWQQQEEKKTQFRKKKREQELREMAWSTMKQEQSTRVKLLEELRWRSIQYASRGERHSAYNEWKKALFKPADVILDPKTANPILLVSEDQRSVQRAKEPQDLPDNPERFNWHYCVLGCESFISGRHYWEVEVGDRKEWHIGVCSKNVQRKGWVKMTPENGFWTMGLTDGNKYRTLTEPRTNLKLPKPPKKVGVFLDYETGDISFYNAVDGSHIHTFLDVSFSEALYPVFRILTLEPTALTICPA
# [3] = Drug metabolism assessed as recombinant carboxypeptidase Y (unknown origin)-mediated metabolite C formation and measured up to 15 hrs by HPLC analysis; assay type: ADME; conditions: human
# [4] = Drug metabolism assessed as recombinant carboxypeptidase Y (unknown origin)-mediated metabolite C formation and measured up to 15 hrs by LC-MS analysis; assay type: ADME; conditions: human
# [5] = Drug metabolism assessed as recombinant carboxypeptidase Y (unknown origin)-metabolite C formation at 3 mg measured at 1 hr interval for […] by 31PNMR analysis; assay type: ADME, Homo sapiens; method in brief: as §1
# [6] = molecular target: T1, Butyrophilin subfamily 3 member A1; assay: (§2) Binding affinity to BTN3A1 in human PBMC-derived Vgamma9/Vdelta2 T cells assessed as induction of Vgamma9/Vdelta2 T cell mediated T-24 cell lysis co-expressing GFP at 10 pM preincubated 4 hrs followed by compound washout and subsequent Vgamma9Vdelta2 T cell addition at 8:1 effector/target ratio and measured after 18 hrs by fluorescence based assay; assay type: tissue-based
# Method in brief: (§3)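 T24 bladder carcinoma cells made GFP+ by retroviral transduction. Targets pulsed 4 h with 10 pM compound, washed three times in RPMI, then cocultured 18 h at 37 °C with Vγ9Vδ2 T-cells expanded 14 days from donor PBMCs (5 μM zoledronate, 100 U/mL IL2 every 2–3 days). % killing = eFluor780+ GFP+ of all GFP+ T24 cells, by flow cytometry. Basal untreated-target killing subtracted; mean ± SE, n = 3.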
# Target sequence in this assay (O00481 30-513 limits assumed): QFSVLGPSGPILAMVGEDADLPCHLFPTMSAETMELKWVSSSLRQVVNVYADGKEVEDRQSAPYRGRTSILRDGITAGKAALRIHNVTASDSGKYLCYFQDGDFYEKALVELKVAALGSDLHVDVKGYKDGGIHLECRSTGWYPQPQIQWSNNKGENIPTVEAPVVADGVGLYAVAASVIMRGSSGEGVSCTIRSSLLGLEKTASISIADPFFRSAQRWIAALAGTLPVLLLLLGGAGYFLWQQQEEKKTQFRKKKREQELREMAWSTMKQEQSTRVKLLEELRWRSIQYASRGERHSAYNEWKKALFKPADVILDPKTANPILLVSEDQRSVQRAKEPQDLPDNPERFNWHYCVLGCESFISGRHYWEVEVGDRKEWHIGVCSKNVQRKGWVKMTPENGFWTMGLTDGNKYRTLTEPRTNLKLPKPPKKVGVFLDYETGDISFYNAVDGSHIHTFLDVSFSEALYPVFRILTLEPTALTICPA
# [7] = molecular target: T1, Butyrophilin subfamily 3 member A1; assay: as §2, with “1:1” for “8:1”; assay type: tissue-based; method in brief: as §3
# Target sequence in this assay (O00481 30-513 limits assumed): as above
# T-24 = assay: Cytotoxicity against human T-24 cells co-expressing GFP assessed as reduction in cell viability at 10 pM after 4 hrs by eFluor 780 fixable viability dye based fluorescence assay; conditions: t-24, 4 h
# Method in brief: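 GFP+ T24 cells pulsed 4 h with 10 pM compound, washed, and held 18 h at 37 °C without effector cells (0:1 ratio). Dead targets measured by flow cytometry as eFluor780+ GFP+ fraction of total GFP+ T24 cells; mean ± SE, n = 3.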
# [8] = molecular target: T1, Butyrophilin subfamily 3 member A1; assay: Potency index, ratio of HMBPP EC50 to test compound EC50 for activation of BTN3A1 in human PBMC-derived Vgamma9/Vdelta2 T cells; assay type: tissue-based; conditions: Vgamma9Vdelta2 T cell
# Target sequence in this assay (O00481 30-513 limits assumed): as above
# [9] = Stability of compound in human serum at 5 mg and measured at 30 mins interval for up to 12 hrs by 31PNMR analysis; assay type: ADME, cell-free
# Method in brief: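 Compound, 5.0 mg in DMSO/D2O, with control 31P NMR recorded at 37 °C. Freshly thawed human serum then added and 31P NMR spectra recorded at 37 °C every 30 min over 12 h.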
# CD8-positive T cell = assay: Activation of human PBMC derived CD-8 positive cells assessed as increase in alphabeta T cells at 0.1 to 10000 nM by Alexa Flour A88a staining based flow cytometry; assay type: functional; conditions: dose nM 0.1-10000
# [10] = Half life in human serum at 5 mg and measured up to 12 hrs by 31PNMR analysis; assay type: ADME, cell-free
# Method in brief: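 Prodrug (5.0 mg) dissolved in DMSO/D2O; control 31P NMR spectrum recorded at 37 °C, then freshly thawed human serum added. 31P NMR spectra acquired at 37 °C every 30 min over 12 h to follow the prodrug signals.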
# [11] = molecular target: T1, Butyrophilin subfamily 3 member A1; assay: Binding affinity to BTN3A1 in human PBMC-derived Vgamma9/Vdelta2 T cells; assay type: tissue-based, Vgamma9Vdelta2 T cell
# Target sequence in this assay (O00481 whole entry): as the sequence (O00481 whole entry) above
SMILES,EC50 [2] [nM],Activity [6],Activity [7],Activity (T-24),other results
C/C(=C\CC(F)(F)P(=O)(N[C@@H](C)C(=O)OC(C)C)Oc1ccccc1)CO (some centres undefined),0.759,,,,Drug metabolism [1]: Metabolite_Detected; Drug metabolism [3]: Metabolite_Detected; Drug metabolism [4]: Metabolite_Detected; Drug metabolism [5]: Metabolite_Detected
O=P(O)(O)C(O)(Cn1ccnc1)P(=O)(O)O [ZOLEDRONIC ACID],3060,,,,
COC(=O)[C@H](C)NP(=O)(CC/C=C(\C)CO)Oc1ccccc1 (some centres undefined),0.617,,,,
C/C(=C\CCP(=O)(N[C@@H](C)C(=O)OCc1ccccc1)Oc1ccccc1)CO (some centres undefined),,Active,Active,Non-Toxic,Ratio EC50 [8]: 15000; Stabilty [9]: Stable; Activity (CD8-positive T cell): inactive
C/C(=C\CCP(=O)(N[C@@H](C)C(=O)OC(C)(C)C)Oc1ccccc1)CO (some centres undefined),73.4,Active,Active,Non-Toxic,
COC(=O)[C@H](C)NP(=O)(Oc1ccccc1)C(F)(F)C/C=C(\C)CO (some centres undefined),0.728,,,,Stabilty [9]: Stable
C/C(=C\CCP(=O)(N[C@@H](C)C(=O)OC(C)C)Oc1ccccc1)CO (some centres undefined),0.519,,,,
C/C(=C\CC(F)(F)P(=O)(N[C@@H](C)C(=O)OC(C)(C)C)Oc1ccccc1)CO (some centres undefined),25.8,Active,Active,Non-Toxic,
C/C(=C\COP(=O)(O)OP(=O)(O)O)CO,,Active,Active,Non-Toxic,half-life [10]: > 12 h
O=P(O)(O)C(O)(Cc1cccnc1)P(=O)(O)O [RISEDRONIC ACID],,,,,EC50 [11]: 80 nM
C/C(=C\CC(F)(F)P(=O)(N[C@@H](C)C(=O)OCc1ccccc1)Oc1ccccc1)CO (some centres undefined),,Active,Active,Non-Toxic,Ratio EC50 [8]: 15000; Activity (CD8-positive T cell): inactive
